Activity calls are given as the source filed them. The calls are words filed in the database; no cut-off is given here.
How the values were obtained:
[1] = test system: Hepatitis C virus; assay: Antiviral activity against HCV con1 subgenomic replicon infected in human HuH7 cells assessed as reduction in viral RNA level by qRT-PCR analysis; assay type: functional, organism-based, Hepacivirus hominis; details: isolate Con1, Huh-7
In short: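 Huh-7 cells carrying a subgenomic Con1 HCV replicon (neomycin phosphotransferase, kept under 0.25 mg/ml G418) were exposed to serially diluted compound in DMEM with 2% FBS and 0.5% DMSO, without G418, at 37 °C. Total RNA was extracted and HCV RNA copies were measured by multiplex QRT-PCR (Taqman). EC50 was obtained by 4-parameter curve fit.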

[2] = Cytotoxicity against human HuH7 cells infected with HCV con1 subgenomic replicon assessed as reduction in cell viability measured after 3 days by CellTiter-blue cell viability assay; assay type: cell-based, Huh-7
In short: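 Run in the replicon-bearing Huh-7 cells under the same settings as the antiviral read (DMEM, 2% FBS, 0.5% DMSO, no G418, 37 °C). After 3 days of treatment, viability was read with CellTiter-Blue and CC50 was derived by curve fitting.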

[3] = Selectivity index, ratio of CC50 for human HuH7 cells infected with HCV con1 subgenomic replicon to EC50 for HCV con1 subgenomic replicon; assay type: toxicity; details: read-out: Ratio CC50/EC50
In short: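 Ratio of CC50 (CellTiter-Blue viability after 3 days) to EC50 (HCV RNA by QRT-PCR). Both were measured in Huh-7 Con1 subgenomic replicon cells in DMEM with 2% FBS and 0.5% DMSO at 37 °C.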

[4] = Cytotoxicity against human HuH7 cells incubated for 8 days by cellTiter-Glo assay; assay type: cell-based, Huh-7
In short: (§1)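 Cells (1×10^5/well) on collagen I-coated wells, first kept 8 days in recommended medium without drug, then exposed to compound for 8 days with refeeding every other day. Viability read by CellTiter-Glo luminescence; CC50 derived by curve fitting.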

[5] = Cytotoxicity against human HepG2 cells incubated for 8 days by cellTiter-Glo assay; assay type: cell-based; in short: as §1
[6] = Cytotoxicity against human A549 cells incubated for 8 days by cellTiter-Glo assay; assay type: cell-based; in short: as §1
[7] = Cytotoxicity against human HeLa cells incubated for 8 days by cellTiter-Glo assay; assay type: cell-based; in short: as §1
[8] = Cytotoxicity against human U937 cells incubated for 8 days by cellTiter-Glo assay; assay type: cell-based, U-937; in short: as §1
[9] = Cytotoxicity against human MT4 cells incubated for 8 days by cellTiter-Glo assay; assay type: cell-based; in short: as §1
[10] = Prodrug activation in human hepatocytes assessed as nucleoside monophosphate metabolite formation per million cells incubated for 24 hrs; assay type: ADME, cell-based, Hepatocyte
In short: (§2)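 Primary human hepatocytes (1.5-2 million cells/well) acclimated overnight at 37 °C, 5% CO2, then incubated 24 h with 50 μM extracellular compound. Cells washed with cold 0.9% NaCl and lysed in 70/30 methanol/water. Extract dried and reconstituted, then analysed by LC-MS/MS with an internal standard; reported as pmol per million cells.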

[11] = Prodrug activation in human hepatocytes assessed as [[(2S,3S,4R,5R)-5-(2-amino-6-oxo-1H-purin-9-yl)-2,4-difluoro-3-hydroxy-4-methyl-tetrahydrofuran-2-yl]methoxy-hydroxy-phosphoryl]phosphono hydrogen phosphate metabolite formation per million cells at 50 uM incubated for 24 hrs by LC-MS/MS analysis; assay type: ADME, cell-based, Hepatocyte; in short: as §2
[12] = Prodrug activation in Beagle dog assessed as [[(2S,3S,4R,5R)-5-(2-amino-6-oxo-1H-purin-9-yl)-2,4-difluoro-3-hydroxy-4-methyl-tetrahydrofuran-2-yl]methoxy-hydroxy-phosphoryl]phosphono hydrogen phosphate metabolite formation in liver at 9.69 mg/kg, po measured at 4 hrs post dose by LC-MS/MS analysis; assay type: ADME, organism-based, Canis lupus familiaris; details: in vivo
In short: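 Male non-naïve beagle dogs (n=2 per time point), fasted overnight, single oral dose of 9.69 mg/kg (5 mg/kg parent nucleoside equivalent) as a solution in 40% PEG400 in water. Animals anesthetized with pentobarbital before liver collection. Liver NTP measured by negative-ion LC-MS/MS against standards spiked into blank liver homogenate.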

[13] = biological target: RNA-directed RNA polymerase (Hepacivirus hominis, UniProt O39930); assay: Inhibition of HCV NS5B RNA-dependent RNA polymerase activity assessed as reduction in radiolabeled ribonucleotide monophosphates incorporation into RNA using cIRES template measured after 2 hrs by microscintillation counting method
RNA-directed RNA polymerase, sequence (O39930 whole entry): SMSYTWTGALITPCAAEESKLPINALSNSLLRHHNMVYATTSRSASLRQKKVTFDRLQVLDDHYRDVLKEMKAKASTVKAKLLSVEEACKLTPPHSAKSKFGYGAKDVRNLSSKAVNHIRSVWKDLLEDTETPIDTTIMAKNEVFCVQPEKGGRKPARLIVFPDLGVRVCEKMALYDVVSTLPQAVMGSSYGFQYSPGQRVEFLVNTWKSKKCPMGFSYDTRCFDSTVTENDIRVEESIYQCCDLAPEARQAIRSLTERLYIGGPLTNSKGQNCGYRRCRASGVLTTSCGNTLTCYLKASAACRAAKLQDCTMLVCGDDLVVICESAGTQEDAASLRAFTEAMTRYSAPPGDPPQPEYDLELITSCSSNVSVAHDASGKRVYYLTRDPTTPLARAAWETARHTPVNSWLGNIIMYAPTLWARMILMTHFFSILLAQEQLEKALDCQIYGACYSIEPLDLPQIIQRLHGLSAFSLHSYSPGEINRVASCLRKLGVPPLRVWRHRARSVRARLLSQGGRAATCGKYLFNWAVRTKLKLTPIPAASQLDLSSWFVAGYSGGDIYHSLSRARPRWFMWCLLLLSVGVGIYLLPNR
In short: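 Reactions contained 100 nM NS5B, 50 nM cIRES RNA template, 1 μM tritiated CTP, 1 μM ATP, 1 μM GTP and 0.5 μM UTP in 40 mM Tris-HCl pH 8.0, 20 mM NaCl, 3 mM DTT and 4 mM MgCl2, with serially diluted inhibitor. Incubation was 2 h at 30 °C, then TCA precipitation and scintillation counting of acid-insoluble RNA. Values are the mean of n ≥ 2 determinations.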

[14] = biological target: RNA-directed RNA polymerase (Hepacivirus hominis) (UniProt O39930); assay: Inhibition of HCV NS5B RNA-dependent RNA polymerase 10-mer elongation complex assessed as chain termination of RNA synthesis by measuring reduction in 11-mer RNA product formation at 100 uM incubated for 1 min by polyacrylamide gel based method
RNA-directed RNA polymerase (Hepacivirus hominis), sequence (O39930 1-591): as the sequence (O39930 whole entry) above
In short: (§3)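 The NS5B elongation complex was built from 6.5 μM NS5B, 20 μM pGG, 20 μM 20-nt RNA template, 25 μM ATP and 12.5 μM GTP (pH 7.0 buffer, 2 h, 30 °C), giving a 9-mer. It was extended to a 10-mer with 33P-CTP for 30 s, then pelleted, washed and resuspended. The complex was elongated with 100 μM of each NTP in 40 mM Tris pH 7.4, 150 mM NaCl, 2 mM MgCl2 and 5 mM DTT for 1 min at 30 °C. Products were resolved on 22.5% urea PAGE and quantified by phosphorimager.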

[15] = biological target: RNA-directed RNA polymerase (Hepacivirus hominis) (UniProt O39930); assay: Inhibition of HCV NS5B RNA-dependent RNA polymerase 10-mer elongation complex assessed as chain termination of RNA synthesis by measuring reduction in 20-mer RNA product formation at 100 uM incubated for 1 min in presence of UTP and ATP by polyacrylamide gel based method; in short: as §3
[16] = biological target: T1, DNA polymerase alpha (Homo sapiens, UniProt P09884); assay: Inhibition of human DNA polymerase alpha at 100 uM using calf DNA as substrate by microbeta scintillation counting method relative to control; details: human DNA polymerase alpha enzyme, probe calf DNA
T1 sequence (P09884 whole entry): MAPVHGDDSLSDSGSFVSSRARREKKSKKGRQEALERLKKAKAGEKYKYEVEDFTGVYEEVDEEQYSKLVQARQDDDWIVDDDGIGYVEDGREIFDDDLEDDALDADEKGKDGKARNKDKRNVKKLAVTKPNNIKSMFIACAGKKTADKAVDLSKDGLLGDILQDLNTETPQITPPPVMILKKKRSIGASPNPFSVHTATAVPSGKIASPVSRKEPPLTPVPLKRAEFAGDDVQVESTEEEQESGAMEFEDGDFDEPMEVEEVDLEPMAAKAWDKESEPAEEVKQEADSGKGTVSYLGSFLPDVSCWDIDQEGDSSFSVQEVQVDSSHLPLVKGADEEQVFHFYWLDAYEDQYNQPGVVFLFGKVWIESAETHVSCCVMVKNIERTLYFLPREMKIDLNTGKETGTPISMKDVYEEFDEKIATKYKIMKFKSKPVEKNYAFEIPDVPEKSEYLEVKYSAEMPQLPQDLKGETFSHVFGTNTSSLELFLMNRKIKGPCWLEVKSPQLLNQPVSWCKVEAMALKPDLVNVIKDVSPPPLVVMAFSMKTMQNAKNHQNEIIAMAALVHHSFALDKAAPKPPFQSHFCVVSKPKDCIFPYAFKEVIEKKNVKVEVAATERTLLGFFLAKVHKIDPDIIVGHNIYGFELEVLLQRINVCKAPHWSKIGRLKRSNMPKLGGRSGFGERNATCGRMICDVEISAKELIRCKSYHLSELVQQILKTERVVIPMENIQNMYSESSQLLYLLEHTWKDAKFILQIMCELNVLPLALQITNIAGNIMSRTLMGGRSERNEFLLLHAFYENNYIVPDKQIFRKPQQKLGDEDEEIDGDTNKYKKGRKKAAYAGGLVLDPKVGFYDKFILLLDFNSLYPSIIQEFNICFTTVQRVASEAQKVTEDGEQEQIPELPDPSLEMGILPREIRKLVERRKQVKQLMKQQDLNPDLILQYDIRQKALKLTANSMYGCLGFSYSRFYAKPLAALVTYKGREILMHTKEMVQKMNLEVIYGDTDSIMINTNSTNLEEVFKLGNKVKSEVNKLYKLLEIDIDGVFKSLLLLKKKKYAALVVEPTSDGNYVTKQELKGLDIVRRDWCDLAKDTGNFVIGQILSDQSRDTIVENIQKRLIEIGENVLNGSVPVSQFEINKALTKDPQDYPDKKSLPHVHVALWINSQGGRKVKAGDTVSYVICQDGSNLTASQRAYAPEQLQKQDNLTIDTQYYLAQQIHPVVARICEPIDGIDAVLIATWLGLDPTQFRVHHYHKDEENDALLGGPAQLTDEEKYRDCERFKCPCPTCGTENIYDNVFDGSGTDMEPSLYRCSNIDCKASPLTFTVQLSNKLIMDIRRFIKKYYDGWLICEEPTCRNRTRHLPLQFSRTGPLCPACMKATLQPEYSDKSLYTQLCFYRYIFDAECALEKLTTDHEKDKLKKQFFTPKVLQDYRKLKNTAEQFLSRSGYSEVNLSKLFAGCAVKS
In short: (§4)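 Activated calf thymus DNA served as template for each polymerase, in 50 mM Tris-HCl pH 8.0, 60 mM KCl, 5 mM MgCl2 and 4 mM DTT with 2 μM each of dCTP, dATP and dGTP plus 2.5 μCi 3H-dTTP. Test NTP was at 100 μM. DNA products were precipitated with 20% TCA and counted by microplate scintillation. Results are reported as percent inhibition with standard deviation.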

[17] = biological target: DNA polymerase beta (Homo sapiens, UniProt P06746); assay: Inhibition of human DNA polymerase beta at 100 uM using calf DNA as substrate by microbeta scintillation counting method relative to control; details: human DNA polymerase beta enzyme, probe calf DNA; in short: as §4
[18] = test system: DNA polymerase gamma; assay: Inhibition of human DNA polymerase gamma at 100 uM using calf DNA as substrate by microbeta scintillation counting method relative to control; details: human DNA polymerase gamma enzyme, probe calf DNA; in short: as §4
[19] = Inhibition of RNA polymerase 2 in human HeLa cell nuclear extract assessed as reduction in RNA transcription by polyacrylamide gel electrophoresis method; assay type: cell-based
In short: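 In vitro transcription used HeLa cell nuclear extract. RNA products were resolved on 6% TBE-urea polyacrylamide gels.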

[20] = organism: Homo sapiens; assay: Substrate activity at human mitochondrial RNA polymerase assessed as nucleotide incorporation into RNA at 100 uM using [33P]-labeled 5'-UUUUGCCGCGCC-3' and 3'-CGGCGCGGCACGTAAGGG-5' RNA/DNA primer/template by polyacrylamide gel electrophoresis method
In short: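 Single-turnover conditions: 100 nM 33P-labelled RNA/DNA primer/template with 320 nM human mitochondrial RNA polymerase in excess. Each NTP was tested at 100 μM. ATP, UTP and CTP gauged misincorporation opposite the templating CMP. Products were run on 22.5% TBE-urea sequencing gels and bands quantified by phosphorimager.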

Row | IC50 [13] [nM] | inhibition [14] | inhibition [15] | inhibition at 100 µM [16] [%] | inhibition at 100 µM [17] [%] | inhibition at 100 µM [18] [%] | IC50 [19] [nM] | Activity [20] | Structure (SMILES) | EC50 [1] [nM] | CC50 at 72 h [2] [nM] | selectivity ratio [3] | CC50 at 192 h [4] [nM] | CC50 at 192 h [5] [nM] | CC50 at 192 h [6] [nM] | CC50 at 192 h [7] [nM] | CC50 at 192 h [8] [nM] | CC50 at 192 h [9] [nM] | Drug metabolism [10] [pmol] | Drug metabolism [11] [pmol] | Drug metabolism [12] [µM]
1 | – | – | – | – | – | – | – | – | CCOc1nc(N)nc2c1ncn2[C@@H]1O[C@H](COP(=O)(N[C@@H](C)C(=O)OCC(C)(C)C)Oc2cccc3ccccc23)[C@@H](O)[C@@]1(C)O (some centres undefined) | 348 | 16400 | 47.1 | 350 | 1500 | 7800 | 13400 | 170 | 960 | – | – | –
2 | – | – | – | – | – | – | – | – | CCOc1nc(N)nc2c1ncn2[C@@H]1O[C@](F)(CO[P@](=O)(N[C@@H](C)C(=O)OC(C)C)Oc2ccccc2)[C@@H](O)[C@@]1(C)F | 57 | > 100000 | > 1700 | – | – | – | – | – | – | 67.1 | 174 | 6.33
3 | – | – | – | – | – | – | – | – | CCOc1nc(N)nc2c1ncn2[C@@H]1O[C@](F)(CO[P@@](=O)(N[C@@H](C)C(=O)OC(C)C)Oc2ccccc2)[C@@H](O)[C@@]1(C)F | 5 | > 100000 | > 20000 | – | – | – | – | – | – | 105 | 321 | 22.3
4 | 160 | inactive | Active | 73.2 | 16.3 | 29.8 | > 100000 | inactive | C[C@]1(F)[C@H](n2cnc3c(=O)[nH]c(N)nc32)O[C@](F)(COP(=O)(O)OP(=O)(O)OP(=O)(O)O)[C@H]1O | – | – | – | – | – | – | – | – | – | – | – | –

Source: ChEMBL document CHEMBL4622986, “Synthesis and Anti-HCV Activity of Sugar-Modified Guanosine Analogues: Discovery of AL-611 as an HCV NS5B Polymerase Inhibitor for the Treatment of Chronic Hepatitis C” (J Med Chem, 2020)
